Test results taken from ChEMBL document CHEMBL1154405, “An early response to environmental stress involves regulation of OmpX and OmpF, two enterobacterial outer membrane pore-forming proteins” (2007).
Calls of active or inactive are those of the source. No cut-off for these calls is given here.

Assays:
Klebsiella aerogenes [1] = assay: Increase in ompX-lacZ expression in Enterobacter aerogenes ATCC 15038 assessed as ompX upregulation after 60 mins relative to control; format: functional, organism-based
How it was run: (§1)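 Strains electrotransformed with an ompX–lacZ fusion plasmid (pMD08): E. coli JM109, MC1061 ompX::Cm, AG100, CH164 (marA), E. aerogenes ATCC 15038. Grown in LB (with or without NaCl) to OD600 0.2 at 37°C. Treated with subinhibitory stresses (MIC-derived) or NaCl osmotic shock. Miller units read after 60 min; means of five independent experiments with SD.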

Klebsiella aerogenes [2] = assay: Increase in ompX-lacZ expression in Enterobacter aerogenes ATCC 15038 assessed as increase in beta-galactosidase activity after 60 mins relative to control; format: functional, organism-based; how it was run: as §1
Escherichia coli [3] = assay: Increase in ompX-lacZ expression in Escherichia coli deltaompX mutant assessed as increase in beta-galactosidase activity after 60 mins relative to control; format: functional, organism-based; how it was run: as §1
Escherichia coli [4] = assay: Increase in ompX-lacZ expression in Escherichia coli JM109 assessed as ompX upregulation after 60 mins relative to control; format: functional, organism-based; how it was run: as §1
Escherichia coli [5] = assay: Increase in ompX-lacZ expression in Escherichia coli JM109 assessed as increase in beta-galactosidase activity after 60 mins relative to control; format: functional, organism-based; how it was run: as §1
Escherichia coli [6] = assay: Effect on ompF-lacZ fusion translation in wild type Escherichia coli MC1061 assessed as percent decrease in Miller units of beta-galactosidase activity after 120 mins relative to control; format: functional; design: scale not given: the % may be the effect or the level left
How it was run: (§2)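 ompF promoter–lacZ fusions (pCeJa01, pCeJa02) carried in E. coli AG100 and its marA mutant CH164, and in MC1061 and MC1061 ompX::Cm. Cultures grown in LB (with or without NaCl) to OD600 0.2, then stress added at subinhibitory levels set per strain and promoter from MIC assays, 37°C. β-Galactosidase measured at time intervals (Miller method); percent decrease versus control, SD, Student t test.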

Escherichia coli [7] = assay: Effect on ompF-lacZ fusion translation in ompX-negative Escherichia coli mutant assessed as percent decrease in Miller units of beta-galactosidase activity after 90 mins relative to control; format: functional; design: scale not given: the % may be the effect or the level left; how it was run: as §2
Escherichia coli [8] = assay: Increase in ompX-lacZ expression in Escherichia coli deltaompX mutant assessed as ompX upregulation after 60 mins relative to control; format: functional
How it was run: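 E. coli ompX::Cm strain transformed by electroporation with pMD08 (ompX-lacZ fusion), grown in LB broth (with or without NaCl) to OD600 0.2. Stresses were then added at strain-specific subinhibitory concentrations derived from MICs; osmotic shock was given as NaCl. Cultures were incubated 60 min at 37°C with growth rate monitored. Miller-unit beta-galactosidase activity is the mean of five independent experiments with SD.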

Escherichia coli [9] = assay: Effect on ompF-lacZ fusion translation in wild type Escherichia coli AG100 assessed as percent decrease in Miller units of beta-galactosidase activity after 120 mins relative to control; format: functional; design: scale not given: the % may be the effect or the level left; how it was run: as §2
Escherichia coli [10] = assay: Effect on ompF-lacZ fusion translation in wild type Escherichia coli MC1061 assessed as percent decrease in Miller units of beta-galactosidase activity after 60 mins relative to control; format: functional; design: scale not given: the % may be the effect or the level left
How it was run: (§3)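 E. coli strains carrying ompF-lacZ reporter constructs (pCeJa01/pCeJa02) were grown in LB broth, with or without NaCl, to early exponential phase (OD600 0.2). Stress compounds were then added at subinhibitory concentrations, set from MICs for each strain and promoter, and incubation continued at 37°C. Beta-galactosidase activity (Miller method) was read at time intervals. Percent decrease versus control was calculated, with Student t test and standard deviations.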

Escherichia coli [11] = assay: Effect on ompF-lacZ fusion translation in ompX-negative Escherichia coli mutant assessed as percent decrease in Miller units of beta-galactosidase activity after 120 mins relative to control; format: functional; design: scale not given: the % may be the effect or the level left; how it was run: as §2
Escherichia coli [12] = assay: Effect on ompF-lacZ fusion translation in wild type Escherichia coli AG100 assessed as percent decrease in Miller units of beta-galactosidase activity after 60 mins relative to control; format: functional; design: scale not given: the % may be the effect or the level left; how it was run: as §2
Escherichia coli [13] = assay: Increase in ompX-lacZ expression in marA-negative Escherichia coli CH164 mutant assessed as beta-galactosidase activity after 60 mins relative to control; format: functional; how it was run: as §1
Escherichia coli [14] = assay: Effect on ompF-lacZ fusion translation in wild type Escherichia coli AG100 assessed as percent decrease in Miller units of beta-galactosidase activity after 90 mins relative to control; format: functional; design: scale not given: the % may be the effect or the level left; how it was run: as §3
Escherichia coli [15] = assay: Effect on ompF-lacZ fusion translation in wild type Escherichia coli MC1061 assessed as percent decrease in Miller units of beta-galactosidase activity after 90 mins relative to control; format: functional; design: scale not given: the % may be the effect or the level left; how it was run: as §2
Escherichia coli [16] = assay: Effect on ompF-lacZ fusion transcription in ompX-negative Escherichia coli mutant assessed as percent decrease in Miller units of beta-galactosidase activity after 120 mins relative to control; format: functional; design: scale not given: the % may be the effect or the level left; how it was run: as §2
Escherichia coli [17] = assay: Effect on ompF-lacZ fusion transcription in wild type Escherichia coli MC1061 assessed as percent decrease in Miller units of beta-galactosidase activity after 120 mins relative to control; format: functional; design: scale not given: the % may be the effect or the level left; how it was run: as §2
Escherichia coli [18] = assay: Effect on ompF-lacZ fusion transcription in wild type Escherichia coli AG100 assessed as percent decrease in Miller units of beta-galactosidase activity after 120 mins relative to control; format: functional; design: scale not given: the % may be the effect or the level left; how it was run: as §2
Escherichia coli [19] = assay: Effect on ompF-lacZ fusion transcription in ompX-negative Escherichia coli mutant assessed as percent decrease in Miller units of beta-galactosidase activity after 90 mins relative to control; format: functional; design: scale not given: the % may be the effect or the level left; how it was run: as §2
Escherichia coli [20] = assay: Effect on ompF-lacZ fusion transcription in wild type Escherichia coli AG100 assessed as percent decrease in Miller units of beta-galactosidase activity after 60 mins relative to control; format: functional; design: scale not given: the % may be the effect or the level left; how it was run: as §2
Escherichia coli [21] = assay: Effect on ompF-lacZ fusion transcription in wild type Escherichia coli MC1061 assessed as percent decrease in Miller units of beta-galactosidase activity after 90 mins relative to control; format: functional; design: scale not given: the % may be the effect or the level left; how it was run: as §2
Escherichia coli [22] = assay: Effect on ompF-lacZ fusion translation in marA-negative Escherichia coli CH164 mutant assessed as percent decrease in Miller units of beta-galactosidase activity after 120 mins relative to control; format: functional; design: scale not given: the % may be the effect or the level left; how it was run: as §3
Escherichia coli [23] = assay: Effect on ompF-lacZ fusion translation in marA-negative Escherichia coli CH164 mutant assessed as percent decrease in Miller units of beta-galactosidase activity after 60 mins relative to control; format: functional; design: scale not given: the % may be the effect or the level left; how it was run: as §3
Escherichia coli [24] = assay: Effect on ompF-lacZ fusion transcription in marA-negative Escherichia coli CH164 mutant assessed as percent decrease in Miller units of beta-galactosidase activity after 60 mins relative to control; format: functional; design: scale not given: the % may be the effect or the level left; how it was run: as §2
Escherichia coli [25] = assay: Effect on ompF-lacZ fusion transcription in wild type Escherichia coli AG100 assessed as percent decrease in Miller units of beta-galactosidase activity after 90 mins relative to control; format: functional; design: scale not given: the % may be the effect or the level left; how it was run: as §2
Escherichia coli [26] = assay: Effect on ompF-lacZ fusion transcription in marA-negative Escherichia coli CH164 mutant assessed as percent decrease in Miller units of beta-galactosidase activity after 120 mins relative to control; format: functional; design: scale not given: the % may be the effect or the level left; how it was run: as §3
Klebsiella aerogenes [27] = assay: Induction of ompX-lacZ expression in Enterobacter aerogenes ATCC 15038 assessed as total RNA content after 30 mins by RT-PCR; format: functional, organism-based
Escherichia coli [28] = assay: Effect on ompF-lacZ fusion translation in ompX-negative Escherichia coli mutant assessed as percent decrease in Miller units of beta-galactosidase activity after 60 mins relative to control; format: functional; design: scale not given: the % may be the effect or the level left; how it was run: as §2
Escherichia coli [29] = assay: Effect on ompF-lacZ fusion translation in marA-negative Escherichia coli CH164 mutant assessed as percent decrease in Miller units of beta-galactosidase activity after 90 mins relative to control; format: functional; design: scale not given: the % may be the effect or the level left; how it was run: as §3
Escherichia coli [30] = assay: Effect on ompF-lacZ fusion transcription in marA-negative Escherichia coli CH164 mutant assessed as percent decrease in Miller units of beta-galactosidase activity after 90 mins relative to control; format: functional; design: scale not given: the % may be the effect or the level left; how it was run: as §2
Escherichia coli [31] = assay: Effect on ompF-lacZ fusion transcription in ompX-negative Escherichia coli mutant assessed as percent decrease in Miller units of beta-galactosidase activity after 60 mins relative to control; format: functional; design: scale not given: the % may be the effect or the level left; how it was run: as §2
Escherichia coli [32] = assay: Induction of ompX transcription in SoxS-positive Escherichia coli K12 relative to control; format: functional

Row | SMILES | Activity (Klebsiella aerogenes [1]) | Activity (Klebsiella aerogenes [2]) | Activity (Escherichia coli [3]) | Activity (Escherichia coli [4]) | Activity (Escherichia coli [5]) | Activity (Escherichia coli [6]) [%] | Activity (Escherichia coli [7]) [%] | Activity (Escherichia coli [8]) | Activity (Escherichia coli [9]) [%] | Activity (Escherichia coli [10]) [%] | Activity (Escherichia coli [11]) [%] | Activity (Escherichia coli [12]) [%] | Activity (Escherichia coli [13]) | Activity (Escherichia coli [14]) [%] | Activity (Escherichia coli [15]) [%] | Activity (Escherichia coli [16]) [%] | Activity (Escherichia coli [17]) [%] | Activity (Escherichia coli [18]) [%] | Activity (Escherichia coli [19]) [%] | Activity (Escherichia coli [20]) [%] | further results
1 | CCn1cc(C(=O)O)c(=O)c2ccc(C)nc21 | Active | Active | Active | Active | Active | – | – | – | – | – | – | – | – | – | – | – | – | – | – | – | –
2 | NCCc1ccccc1 | Active | Active | Active | Active | Active | – | – | – | – | – | – | – | – | – | – | – | – | – | – | – | –
3 | c1ccc(-c2ccccn2)nc1 [DIPYRIDYL] | Active | Active | – | Active | Active | 18.4 | 19 | 2 | 55 | 7.4 | 28.6 | 52 | Active | 53 | 16.1 | – | – | – | – | – | –
4 | CCn1cc(C(=O)O)c(=O)c2cc(F)c(N3CCNCC3)cc21 [NORFLOXACIN] | Active | Active | Active | Active | Active | 27.5 | 21.7 | – | 16.6 | – | 22 | 14.1 | 1.5 | – | 27.1 | 19.2 | 24 | 8.2 | 18.6 | 13.2 | Activity (Escherichia coli [21]): 14.9%
5 | CO[C@@H]1[C@@H](OC(N)=O)[C@@H](O)[C@H](Oc2ccc3c(O)c(NC(=O)c4ccc(O)c(CC=C(C)C)c4)c(=O)oc3c2C)OC1(C)C [NOVOBIOCIN] | Active | Active | – | Active | Active | 50.9 | 45.3 | 2 | 46.8 | 21.3 | 55.2 | 48.5 | Active | 39.8 | 38.4 | 36 | 36.5 | 25.7 | 25.3 | 25.5 | Activity (Escherichia coli [22]): 26.9%; Activity (Escherichia coli [23]): 23.6%; Activity (Escherichia coli [24]): 9.5%; Activity (Escherichia coli [25]): 32.6%; Activity (Escherichia coli [26]): 24.5%; Activity (Klebsiella aerogenes [27]): Active; Activity (Escherichia coli [28]): 28.4%; Activity (Escherichia coli [29]): 21.2%; Activity (Escherichia coli [30]): 20%; Activity (Escherichia coli [21]): 28.6%; Activity (Escherichia coli [31]): 17%
6 | C[n+]1ccc(-c2cc[n+](C)cc2)cc1 [PARAQUAT] | Active | Active | Active | Active | Active | – | – | – | – | – | – | – | – | – | – | – | – | – | – | – | Activity (Escherichia coli [32]): 1.2
7 | O=C(O)c1ccccc1O [SALICYLIC ACID] | Active | Active | – | Active | Active | 45.6 | 40.9 | 2 | 49 | 42.5 | 43.7 | 59 | – | 51.8 | 46.8 | 14.8 | 17.3 | 15.8 | 26 | 29.9 | Activity (Escherichia coli [24]): 17.4%; Activity (Escherichia coli [25]): 25.7%; Activity (Klebsiella aerogenes [27]): Active; Activity (Escherichia coli [28]): 35.3%; Activity (Escherichia coli [30]): 15.5%; Activity (Escherichia coli [21]): 25%; Activity (Escherichia coli [31]): 21%
